Source: ChEMBL document CHEMBL1155479, “Highly potent, non-basic 5-HT6 ligands. Site mutagenesis evidence for a second binding mode at 5-HT6 for antagonism” (Bioorg Med Chem Lett, 2010)

Molecular target: Cytochrome P450 2D6 (Homo sapiens, UniProt P10635)
Assay: Inhibition of CYP2D6
Format: ADME

Cytochrome P450 2D6, sequence (P10635 whole entry): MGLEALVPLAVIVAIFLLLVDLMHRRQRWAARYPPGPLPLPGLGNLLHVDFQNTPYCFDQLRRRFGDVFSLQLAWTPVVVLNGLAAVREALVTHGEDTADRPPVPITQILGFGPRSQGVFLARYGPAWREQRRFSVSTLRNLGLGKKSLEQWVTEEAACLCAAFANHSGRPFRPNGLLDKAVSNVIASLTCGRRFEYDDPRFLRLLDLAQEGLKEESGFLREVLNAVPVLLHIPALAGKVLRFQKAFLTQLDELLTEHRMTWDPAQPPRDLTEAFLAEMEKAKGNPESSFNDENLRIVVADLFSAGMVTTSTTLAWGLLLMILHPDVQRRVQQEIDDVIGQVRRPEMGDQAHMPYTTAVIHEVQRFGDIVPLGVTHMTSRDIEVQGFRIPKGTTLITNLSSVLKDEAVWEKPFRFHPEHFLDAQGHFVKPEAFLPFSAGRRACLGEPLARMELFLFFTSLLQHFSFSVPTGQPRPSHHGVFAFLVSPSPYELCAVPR

With `N=C(N)NCC1CCCc2cc(S(=O)(=O)c3ccccc3)ccc21` (stereo unspecified) the IC50 was less than 50 nM.

Molecular target: 5-hydroxytryptamine receptor 6 (Homo sapiens, UniProt P50406)
Assay: Displacement of [3H]LSD form human recombinant 5HT6 receptor
Summary of the method: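 Membranes prepared from cells engineered to recombinantly express human 5-HT6 receptors; competitive radioligand binding with [3H]LSD; affinity reported as pKi (−log M).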

5-hydroxytryptamine receptor 6, sequence (P50406 whole entry): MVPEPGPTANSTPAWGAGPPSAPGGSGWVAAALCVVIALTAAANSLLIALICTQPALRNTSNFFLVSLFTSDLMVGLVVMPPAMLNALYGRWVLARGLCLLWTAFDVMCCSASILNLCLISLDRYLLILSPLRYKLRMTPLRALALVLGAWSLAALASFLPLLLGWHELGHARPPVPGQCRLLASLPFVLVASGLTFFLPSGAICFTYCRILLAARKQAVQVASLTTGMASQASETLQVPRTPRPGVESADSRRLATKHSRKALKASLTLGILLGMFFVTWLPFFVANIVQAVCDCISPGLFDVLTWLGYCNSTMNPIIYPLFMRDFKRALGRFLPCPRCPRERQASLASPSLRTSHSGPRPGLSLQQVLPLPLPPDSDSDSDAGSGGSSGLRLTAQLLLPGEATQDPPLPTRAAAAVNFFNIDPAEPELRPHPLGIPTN

Compared with `CNC(=O)NC[C@@H]1CCCc2cc(S(=O)(=O)c3cccc(F)c3)ccc21`, `CC(=O)NC[C@@H]1CCCc2cc(S(=O)(=O)c3cccc(F)c3)ccc21` is 3.2-fold lower in Ki: 0.398 nM for the first, 0.126 nM for the second.

First: CN(C)C(=O)NC[C@@H]1CCCc2cc(S(=O)(=O)c3cccc(F)c3)ccc21
Second: CN(C)CC(=O)NC[C@@H]1CCCc2cc(S(=O)(=O)c3cccc(F)c3)ccc21
The Ki of the first is 6.3-fold higher: 2.51 nM for the first, 0.398 nM for the second.

First: CC(=O)NC[C@@H]1CCCc2cc(S(=O)(=O)c3ccccc3)cc(F)c21
Second: NC(=O)NC[C@@H]1CCCc2cc(S(=O)(=O)c3cccc(F)c3)cc(F)c21
The Ki of the first is 1.6-fold higher: 0.316 nM for the first, 0.2 nM for the second. The second binds more tightly here.

Going from `CN(C)S(=O)(=O)NC[C@@H]1CCCc2cc(S(=O)(=O)c3cccc(F)c3)ccc21` to `CS(=O)(=O)NC[C@@H]1CCCc2cc(S(=O)(=O)c3cccc(F)c3)ccc21`, the Ki falls from 2 nM to 0.2 nM (10-fold). The second binds more tightly here.

First: O=S(=O)(c1cccc(F)c1)c1ccc2c(c1)CCC[C@H]2CNS(=O)(=O)C(F)(F)F
Second: NS(=O)(=O)NC[C@@H]1CCCc2cc(S(=O)(=O)c3cccc(F)c3)ccc21
The Ki of the first is 250-fold higher: 31.6 nM for the first, 0.126 nM for the second.

Compared with `N=C(N)NC(=O)C[C@@H]1CCCc2cc(S(=O)(=O)c3cccc(F)c3)ccc21`, `NC(=O)CNC[C@@H]1CCCc2cc(S(=O)(=O)c3cccc(F)c3)ccc21` is 6.3-fold lower in Ki: 0.631 nM for the first, 0.1 nM for the second.

Going from `CC(C)(O)C(=O)NC[C@@H]1CCCc2cc(S(=O)(=O)c3cccc(F)c3)ccc21` to `CC(C)(C)C(=O)NC[C@@H]1CCCc2cc(S(=O)(=O)c3cccc(F)c3)ccc21`, the Ki rises from 2 nM to 3.98 nM (2-fold).

Going from `CN(C[C@@H]1CCCc2cc(S(=O)(=O)c3cccc(F)c3)ccc21)S(C)(=O)=O` to `CN(C[C@@H]1CCCc2cc(S(=O)(=O)c3cccc(F)c3)ccc21)S(N)(=O)=O`, the Ki rises from 0.398 nM to 3.98 nM (10-fold). The first binds more tightly here.

Compared with `O=C1CN(C[C@@H]2CCCc3cc(S(=O)(=O)c4cccc(F)c4)ccc32)CCN1`, `O=S(=O)(c1cccc(F)c1)c1ccc2c(c1)CCC[C@H]2CN1CC(O)C1` is 63-fold lower in Ki: 6.31 nM for the first, 0.1 nM for the second.

Compared with `O=S(=O)(c1cccc(F)c1)c1cc(F)c2c(c1)CCC[C@H]2CNCCO`, `O=C(CO)NC[C@@H]1CCCc2cc(S(=O)(=O)c3cccc(F)c3)cc(F)c21` is 1.6-fold higher in Ki: 0.158 nM for the first, 0.251 nM for the second.

Going from `COCC(=O)NC[C@@H]1CCCc2cc(S(=O)(=O)c3cccc(F)c3)ccc21` to `COC(=O)NC[C@@H]1CCCc2cc(S(=O)(=O)c3cccc(F)c3)ccc21`, the Ki rises from 0.794 nM to 1.58 nM (2-fold).

First: NC[C@@H]1CCCc2cc(S(=O)(=O)c3cncs3)ccc21
Second: NC[C@@H]1CCCc2cc(S(=O)(=O)c3cn[nH]c3)ccc21
The Ki of the first is 2.5-fold lower: 0.794 nM for the first, 2 nM for the second.

Going from `NC[C@@H]1CCCc2cc(S(=O)(=O)c3c[nH]c4ccccc34)ccc21` to `NC[C@@H]1CCCc2cc(S(=O)(=O)c3ccccc3)ccc21`, the Ki rises from 0.0501 nM to 0.158 nM (3.2-fold). The first binds more tightly here.

Compared with `CC(=O)N(C)C[C@@H]1CCCc2cc(S(=O)(=O)c3cccc(F)c3)ccc21`, `CN(C[C@@H]1CCCc2cc(S(=O)(=O)c3cccc(F)c3)ccc21)C(N)=O` is 25-fold higher in Ki: 1.58 nM for the first, 39.8 nM for the second. The first binds more tightly here.

Compared with `CNC(=O)CNC[C@@H]1CCCc2cc(S(=O)(=O)c3cccc(F)c3)ccc21`, `CNCC(=O)NC[C@@H]1CCCc2cc(S(=O)(=O)c3cccc(F)c3)ccc21` is 6.3-fold lower in Ki: 1 nM for the first, 0.158 nM for the second.

First: O=S(=O)(c1cccc(F)c1)c1ccc2c(c1)CCC[C@H]2CNCCO
Second: COCCNC[C@@H]1CCCc2cc(S(=O)(=O)c3cccc(F)c3)ccc21
The Ki of the first is 2-fold lower: 0.126 nM for the first, 0.251 nM for the second.

Going from `CNCC1CCCc2cc(S(=O)(=O)c3ccccc3)ccc21` (stereo unspecified) to `CC(=N)NCC1CCCc2cc(S(=O)(=O)c3ccccc3)ccc21` (stereo unspecified), the Ki rises from 0.316 nM to 0.631 nM (2-fold). The first binds more tightly here.

Compared with `O=S(=O)(c1ccccc1)c1ccc2c(c1)CCCC2CNc1ncccn1` (stereo unspecified), `N=C(N)NCC1CCCc2cc(S(=O)(=O)c3ccccc3)ccc21` (stereo unspecified) is 160-fold lower in Ki: 25.1 nM for the first, 0.158 nM for the second. The second binds more tightly here.

First: CS(=O)(=O)c1cccc(S(=O)(=O)c2ccc3c(c2)CCC[C@H]3CN)c1
Second: NC[C@@H]1CCCc2cc(S(=O)(=O)c3cccc(O)c3)ccc21
The Ki of the first is 16-fold higher: 3.98 nM for the first, 0.251 nM for the second. The second binds more tightly here.

First: O=C(CO)NC[C@@H]1CCCc2cc(S(=O)(=O)c3cccc(F)c3)ccc21
Second: NCC(=O)NC[C@@H]1CCCc2cc(S(=O)(=O)c3cccc(F)c3)ccc21
The Ki of the first is 3.2-fold lower: 0.1 nM for the first, 0.316 nM for the second.

First: N#Cc1cccc(S(=O)(=O)c2ccc3c(c2)CCC[C@H]3CN)c1
Second: NC[C@@H]1CCCc2cc(S(=O)(=O)c3cccc(F)c3)ccc21
The Ki of the first is 6.3-fold higher: 0.501 nM for the first, 0.0794 nM for the second. The second binds more tightly here.

Going from `NC[C@@H]1CCCc2cc(S(=O)(=O)c3cc[nH]c3)ccc21` to `CNC[C@@H]1CCCc2cc(S(=O)(=O)c3cc[nH]c3)ccc21`, the Ki falls from 0.316 nM to 0.158 nM (2-fold). The second binds more tightly here.

Going from `O=C(NC[C@@H]1CCCc2cc(S(=O)(=O)c3cccc(F)c3)ccc21)c1ncc[nH]1` to `O=C(NC[C@@H]1CCCc2cc(S(=O)(=O)c3cccc(F)c3)ccc21)c1ccc[nH]1`, the Ki falls from 15.8 nM to 5.01 nM (3.2-fold). The second binds more tightly here.

Compared with `CN(C)CC1CCCc2cc(S(=O)(=O)c3ccccc3)ccc21` (stereo unspecified), `NC[C@@H]1CCCc2cc(S(=O)(=O)Cc3ccccc3)ccc21` is 2500-fold higher in Ki: 0.0631 nM for the first, 158 nM for the second.

Compared with `Cn1ccc(S(=O)(=O)c2ccc3c(c2)CCC[C@H]3CN)c1`, `COc1cccc(S(=O)(=O)c2ccc3c(c2)CCC[C@H]3CN)c1` is 20-fold lower in Ki: 7.94 nM for the first, 0.398 nM for the second. The second binds more tightly here.

First: O=C(NC[C@@H]1CCCc2cc(S(=O)(=O)c3cccc(F)c3)ccc21)[C@H]1CCCN1
Second: NC(=O)NC[C@@H]1CCCc2cc(S(=O)(=O)c3cccc(F)c3)ccc21 [LANDIPIRDINE]
The Ki of the first is 3.2-fold higher: 0.631 nM for the first, 0.2 nM for the second.

Compared with `O=S(=O)(c1cccc(F)c1)c1ccc2c(c1)CCC[C@H]2CN1CCCS1(=O)=O`, `CNS(=O)(=O)NC[C@@H]1CCCc2cc(S(=O)(=O)c3cccc(F)c3)ccc21` is 32-fold lower in Ki: 31.6 nM for the first, 1 nM for the second. The second binds more tightly here.

Compared with `O=C1CN=C(NC[C@@H]2CCCc3cc(S(=O)(=O)c4cccc(F)c4)ccc32)N1`, `CN(CC(N)=O)C[C@@H]1CCCc2cc(S(=O)(=O)c3cccc(F)c3)ccc21` is 13-fold higher in Ki: 0.1 nM for the first, 1.26 nM for the second. The first binds more tightly here.

Compared with `NC[C@@H]1CCCc2cc(S(=O)(=O)c3cc(F)cc4[nH]cnc34)ccc21`, `NC[C@@H]1CCCc2cc(S(=O)(=O)C3CCCCC3)ccc21` is higher in Ki: 5.01 nM for the first, greater than 1000 nM for the second. The first binds more tightly here.

`O=S(=O)(O)CCCNC[C@@H]1CCCc2cc(S(=O)(=O)c3cccc(F)c3)ccc21` showed a Ki of 1.26 nM.

System: not listed separately
Assay: Inhibition of CYP450
Format: ADME

`CC(=O)NC[C@@H]1CCCc2cc(S(=O)(=O)c3ccccc3)cc(F)c21` showed an IC50 greater than 15000 nM.
